Measurements published in ChEMBL document CHEMBL5376016, “Synthesis of novel rapanone derivatives via organocatalytic reductive C-alkylation: biological evaluation of antioxidant properties, in vivo zebrafish embryo toxicity, and docking studies” (RSC Med Chem, 2024).
Converted amounts (≈) assume the structure as drawn.

Columns and labels:
[1] = Acute toxicity in zebrafish embryo assessed as survival rate at 96 hrs post fertilization relative to control; design: species or system Danio rerio; concentration or dose not given beside the values; conditions: in vivo
In short: (§1)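 Lethality endpoints were coagulation and absence of heartbeat, checked by inverted microscope. Survival was compared with untreated embryos across three independent experiments; mean ± SD, ANOVA.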

[2] = Acute toxicity in zebrafish embryo assessed as morphological changes by measuring yolk sac edema at upto 160 uM measured after 96 hrs post fertilization; design: species or system Danio rerio; conditions: in vivo
In short: (§2)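 Wild-type Danio rerio embryos were exposed in milli-Q water with compound dissolved in DMSO (≤0.25 v/v final). Controls were milli-Q water and water with DMSO. Embryos were held at 26.8 ± 1 °C and scored by inverted microscope at 24–96 hpf, after exposure at 160 µM, for bent spine, yolk sac edema, pericardial edema, short tail and bent tail.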

[3] = Acute toxicity in zebrafish embryo assessed as morphological changes by measuring bent spine at upto 160 uM measured after 96 hrs post fertilization; design: species or system Danio rerio; conditions: in vivo; in short: as §2
[4] = Acute toxicity in zebrafish embryo assessed as morphological changes by measuring short tail at upto 160 uM measured after 96 hrs post fertilization; design: species or system Danio rerio; conditions: in vivo; in short: as §2
[5] = Antioxidant activity assessed as DPPH radical scavenging activity after 30 mins by spectrophotometric analysis; assay type: functional
In short: (§3)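 Ascorbic acid was the reference standard. For DPPH, 0.2 mM DPPH in methanol was kept in the dark, mixed with compound at 5–160 µM (DMSO stock), and incubated 30 min in the dark at room temperature, then A517 was read. %RSA = (Ac−As)/Ac×100. Triplicate runs; IC50 taken from the plot of % scavenging versus concentration.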

[6] = Antioxidant activity assessed as DPPH radical scavenging activity after 30 mins by spectrophotometric analysis relative to control; assay type: functional; design: concentration or dose not given beside the values; in short: as §3
[7] = Antioxidant activity assessed as ABTS radical scavenging activity after 6 mins by spectrophotometric analysis; assay type: functional
[8] = Acute toxicity in zebrafish embryo assessed as hatching rate at 20 to 160 uM measured after 48 hrs post fertilization relative to control; design: species or system Danio rerio; conditions: in vivo, dose 20-160 µM
In short: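 Controls were water and water with 0.5% DMSO. Incubation at 26.8 ± 1 °C, 20 embryos per well. Hatching scored over 0–96 hpf under an inverted microscope. Triplicate, three independent experiments; mean ± SD; ANOVA.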

[9] = Acute toxicity in zebrafish embryo assessed as survival rate at 160 uM measured after 96 hrs post fertilization relative to control; design: species or system Danio rerio; conditions: in vivo; in short: as §1
[10] = Acute toxicity in zebrafish embryo assessed as morphological changes by measuring pericardial edema at upto 160 uM measured after 96 hrs post fertilization; design: species or system Danio rerio; conditions: in vivo; in short: as §2
[11] = Acute toxicity in zebrafish embryo assessed as morphological changes by measuring bent tail at upto 160 uM measured after 96 hrs post fertilization; design: species or system Danio rerio; conditions: in vivo; in short: as §2
[12] = Antioxidant activity assessed as ABTS radical scavenging activity after 6 mins by spectrophotometric analysis relative to control; assay type: functional; design: concentration or dose not given beside the values
[13] = Acute toxicity in zebrafish embryo assessed as survival rate at 20 uM measured after 96 hrs post fertilization relative to control; design: species or system Danio rerio; conditions: in vivo; in short: as §1
[14] = Antioxidant activity assessed as ABTS radical scavenging activity after 30 mins by spectrophotometric analysis; assay type: functional
[15] = Antioxidant activity assessed as DPPH radical scavenging activity after 20 mins by […]; assay type: functional
[16] = Antioxidant activity assessed as ABTS radical scavenging activity after 30 mins by […]
[17] = Acute toxicity in zebrafish embryo assessed as morphological changes at upto 160 uM measured after 48 hrs post fertilization relative to control; design: species or system Danio rerio; conditions: in vivo; in short: as §2

Compound | survival at 96 h ([1]; read-out: Activity) [%] | Activity [2] | Activity [3] | Activity [4] | IC50 [5] [nM] | Activity [6] [%] | IC50 [7] [nM] | Activity [8] [%] | survival at 96 h, 160 µM [9] [%] | Activity [10] | Activity [11] | Activity [12] [%] | survival at 96 h, 20 µM [13] [%] | survival at 96 h ([1]; read-out: Survival) [%] | IC50 [14] [µg/mL] | IC50 [15] [µg/mL] | IC50 [16] [µg/mL] | Activity [17]
CCCCCCCCCCCC1=C(O)C(=O)C(Cc2cccc(Oc3ccccc3)c2)=C(O)C1=O | 70 | Toxic | Toxic | Toxic | 2880 | 80 | 2360 | 75.66 | 70 | Toxic | Toxic | 80.2 | 52 |  |  |  |  | 
C#Cc1ccc(CC2=C(O)C(=O)C(CCCCCCCCCCC)=C(O)C2=O)cc1 |  | Toxic | Toxic | Toxic | 4900 | 50.3 | 4720 | 51.33 |  | Toxic | Toxic | 52.1 |  | > 90 |  |  |  | 
CCCCCCCCCCCC1=C(O)C(=O)C=C(O)C1=O [EMBELIN] | 70 | Toxic | Toxic | Toxic | 3120 | 71.1 | 3120 | 75.66 | 70 | Toxic | Toxic | 75.1 | 52 |  | 27.9 (≈ 94.8 µM) | 0.23 (≈ 0.781 µM) | 27.92 (≈ 94.8 µM) | 
CCCCCCCCCCCC1=C(O)C(=O)C(Cc2ccccc2Cl)=C(O)C1=O |  | Toxic | Toxic | Toxic | 4620 | 50.3 | 5540 | 51.33 |  | Toxic | Toxic | 52.1 |  | > 90 |  |  |  | 
CCCCCCCCCCCC1=C(O)C(=O)C(Cc2ccc(O)cc2)=C(O)C1=O | 70 |  |  |  | 2830 | 80 | 2700 | 75.66 | 70 |  |  | 75.1 | 52 |  |  |  |  | Non-Toxic
CCCCCCCCCCCC1=C(O)C(=O)C(Cc2ccc(C(C)C)cc2)=C(O)C1=O | 70 |  |  |  | 1900 | 86 | 1910 | 75.66 | 70 |  |  | 87.2 | 52 |  |  |  |  | Non-Toxic
CCCCCCCCCCCC1=C(O)C(=O)C(Cc2ccccc2O)=C(O)C1=O | 70 |  |  |  | 3050 | 71.1 | 2870 | 75.66 | 70 |  |  | 75.1 | 52 |  |  |  |  | Non-Toxic
CCCCCCCCCCCC1=C(O)C(=O)C(Cc2ccc(N(C)C)cc2)=C(O)C1=O | 70 |  |  |  | 3370 | 71.1 | 2910 | 75.66 | 70 |  |  | 75.1 | 52 |  |  |  |  | Non-Toxic
